The results in this text go back to the RNAGym collection of RNA variant scans (doi:10.1002/anie.201605470).

The chains are these.
B1: Osa-1-4 twister ribozyme (parent)
chain: CCGCCUAACACUGCCAAUGCCGGUCCCAAGCCCGGAUAAAAGUGGAGGGGGCGG

Variants of B1 are the subject of this series. Nature of the series: self-cleavage, relative activity (ratio to wild type); higher = more cleavage; co-transcriptional. In short, it runs like this: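 The 48 positions downstream of the cleavage site in a DNA template for a 54-nucleotide Oryza sativa twister ribozyme carried 97 % wild-type base and 1 % of each other base. After in vitro transcription (2 h, 37 °C) with co-transcriptional self-cleavage, the RNA was reverse-transcribed with a template-switching oligonucleotide, PCR-amplified and deep-sequenced. Relative activity is the fraction cleaved, judged by reads with or without upstream sequence and normalised to wild type.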
As for A8G U18C, the self-cleavage worked out at 0.39. Then A8G U18A, with 0.57.

As to A8G U18G, the self-cleavage stood at 0.49. In the case of A8G G45C, the self-cleavage came out at 0.05.

For the variant A8G G45U, the self-cleavage was 0.14. For A8G G45A, the self-cleavage is 0.09. As for A8U G47A, the self-cleavage was found to be 0.06. In the case of A8U G47U it was 0.05; in that of A8U G47C, 0.05. C9A G49C: the self-cleavage worked out at 0.02. As for C9A G49A, the self-cleavage stood at 0.04.

C9A G49U: the self-cleavage turned out to be 0.03.

For A8G G47U, the self-cleavage came out at 0.1. Then A8G G47C, with 0.07. As for A8G G47A, the self-cleavage was found to be 0.11. For the variant A8U C32G, the self-cleavage is 0.07. With A8U C32A, the self-cleavage was 0.03.

As to A8U C32U, the self-cleavage was determined as 0.06. For A8G C21A, the self-cleavage turned out to be 0.14.

For the variant A8G C21G, the self-cleavage is 0.09. For the variant A8G C21U, the self-cleavage was determined as 0.38.

For A8U G51C, the self-cleavage was 0.04.

In the case of A8U G51A, the self-cleavage is 0.14.

On to A8U G51U, for which the self-cleavage was determined as 0.08. A8G G54C: the self-cleavage came to 0.21.

With A8G G54A, the self-cleavage turned out to be 0.27. On to A8G G54U, for which the self-cleavage amounted to 0.32. On to C9A G53C, for which the self-cleavage is 0.03.

On to C9A G53A, for which the self-cleavage amounted to 0.29. In the case of C9A G53U, the self-cleavage worked out at 0.09. In the case of C9A G42C it was 0.04; in that of C9A G42A, 0.09; in that of C9A G42U, 0.03. Take A8G U43A: the self-cleavage stood at 0.23. A8G U43C: the self-cleavage was 0.14. A8G U43G: the self-cleavage turned out to be 0.15. In the case of A8G G35C it was 0.16; in that of A8G G35A, 0.4; in that of A8G G35U, 0.35. As to A8U G19U, the self-cleavage came to 0.05. Consider A8U G19C, for which the self-cleavage was determined as 0.03. For A8U G19A, the self-cleavage turned out to be 0.08.

For the variant A8G C26G, the self-cleavage was determined as 0.27.

On to A8G C26A, for which the self-cleavage was found to be 0.04. Consider A8G C26U, for which the self-cleavage is 0.18. For C9A U24A, the self-cleavage is 0.04. C9A U24G: the self-cleavage worked out at 0.07.

Take C9A U24C: the self-cleavage is 0.07. Turning to A8C U43C, the self-cleavage is 0.08. For the variant A8C U43G, the self-cleavage turned out to be 0.08. Then A8G C9U, with 0.1; and A8G C9A, with 0.13. For the variant A8G C9G, the self-cleavage amounted to 0.2. C9G G44A: the self-cleavage was 0.82. In the case of C9G G44U it was 0.95. As to C9G G44C, the self-cleavage is 1.04. C9G: the self-cleavage amounted to 0.93.

Turning to C9A, the self-cleavage stood at 0.48. On to C9G G35C, for which the self-cleavage came out at 0.16. For the variant C9G G35U, the self-cleavage is 0.44. Regarding C9G G35A, the self-cleavage turned out to be 0.47. Consider A8U G49U, for which the self-cleavage amounted to 0.05. For the variant A8U G49A, the self-cleavage was determined as 0.05.

Consider A8U G49C, for which the self-cleavage turned out to be 0.04. Take A8U G13A: the self-cleavage came out at 0.05. As to A8U G13U, the self-cleavage turned out to be 0.02. Turning to A8U G13C, the self-cleavage came out at 0.03. Take A8U C25G: the self-cleavage worked out at 0.05.

As to A8U C25A, the self-cleavage stood at 0.07. On to A8U C25U, for which the self-cleavage came out at 0.11. Regarding A8U G44C, the self-cleavage came to 0.09.

With A8U G44A, the self-cleavage turned out to be 0.27.

Turning to A8U G44U, the self-cleavage was 0.13.

On to C9A G51U, for which the self-cleavage was 0.05.

In the case of C9A G51A, the self-cleavage amounted to 0.13. C9A G51C: the self-cleavage turned out to be 0.02.

For the variant A8G G44U, the self-cleavage was found to be 0.45.

Regarding A8G G44C, the self-cleavage was 0.35. Consider A8G G44A, for which the self-cleavage is 0.39.

Consider A8G G49A, for which the self-cleavage was found to be 0.08. For A8G G49U, the self-cleavage stood at 0.06. Then A8G G49C, with 0.05; and C9G G50A, with 0.48; and C9G G50C, with 0.59. Turning to C9G G50U, the self-cleavage was determined as 0.84.

As to A8U U24G, the self-cleavage amounted to 0.02. A8U U24A: the self-cleavage turned out to be 0.03. In the case of A8U U24C it was 0.05; in that of C9A G44A, 0.47. For C9A G44C, the self-cleavage came to 0.5. In the case of C9A G44U, the self-cleavage came to 0.63. In the case of A8U G45C it was 0.04.

On to A8U G45A, for which the self-cleavage worked out at 0.05. In the case of A8U G45U it was 0.08; in that of C9G G23A, 0.24; in that of C9G G23U, 0.04. Consider C9G G23C, for which the self-cleavage stood at 0.07.

For the variant C9A G50A, the self-cleavage was 0.13. Regarding C9A G50C, the self-cleavage came to 0.38. In the case of C9A G50U it was 0.5; in that of C9A G35A, 0.24; in that of C9A G35U, 0.32. With C9A G35C, the self-cleavage was 0.11. As for C9G G19U, the self-cleavage was found to be 0.11.

Turning to C9G G19C, the self-cleavage came out at 0.06.

Consider C9G G19A, for which the self-cleavage amounted to 0.2. For A8U C26G, the self-cleavage came out at 0.05.

For A8U C26U, the self-cleavage turned out to be 0.12. As to A8U C26A, the self-cleavage turned out to be 0.03. In the case of C9G G51C it was 0.06; in that of C9G G51A, 0.23; in that of C9G G51U, 0.12. On to C9A G13U, for which the self-cleavage is 0.04. For C9A G13A, the self-cleavage turned out to be 0.02.

In the case of C9A G13C, the self-cleavage was determined as 0.03.

In the case of C9G G34U, the self-cleavage worked out at 0.12. C9G G34C: the self-cleavage is 0.3.

For the variant C9G G34A, the self-cleavage is 0.29. With A8U U43A, the self-cleavage turned out to be 0.09. On to A8U U43G, for which the self-cleavage came out at 0.08.

For A8U U43C, the self-cleavage came out at 0.08. On to A8U G42U, for which the self-cleavage worked out at 0.03.

For A8U G42A, the self-cleavage was 0.1.

For A8U G42C, the self-cleavage stood at 0.06. In the case of C9G G22A, the self-cleavage was determined as 0.15. Take C9G G22U: the self-cleavage is 0.14.

With C9G G22C, the self-cleavage worked out at 0.05. For A8U C31U, the self-cleavage came out at 0.06. Regarding A8U C31A, the self-cleavage was found to be 0.03. On to A8U C31G, for which the self-cleavage came out at 0.05. For A8U C33G, the self-cleavage came to 0.04. Consider A8U C33A, for which the self-cleavage amounted to 0.05.

In the case of A8U C33U, the self-cleavage was 0.09. As for A8U G35A, the self-cleavage amounted to 0.27.

Turning to A8U G35U, the self-cleavage was 0.18. Consider A8U G35C, for which the self-cleavage was found to be 0.08. As for C9A U18C, the self-cleavage is 0.19. Consider C9A U18A, for which the self-cleavage was 0.47. Then C9A U18G, with 0.31; and C9G G30A, with 0.02; and C9G G30U, with 0.04. With C9G G30C, the self-cleavage turned out to be 0.04. As to C9A G45C, the self-cleavage worked out at 0.01.

In the case of C9A G45A, the self-cleavage is 0.04. As for C9A G45U, the self-cleavage is 0.03. Turning to A8U, the self-cleavage turned out to be 0.49. In the case of A8G it was 0.71; in that of A8G U37A, 0.56; in that of A8G U37G, 0.75.

For A8G U37C, the self-cleavage was 0.68. Consider A8U G50U, for which the self-cleavage was 0.35. As for A8U G50A, the self-cleavage worked out at 0.26.

For the variant A8U G50C, the self-cleavage worked out at 0.24. In the case of A8U G48U it was 0.04. Consider A8U G48C, for which the self-cleavage stood at 0.05.

In the case of A8U G48A, the self-cleavage worked out at 0.05. For the variant A8G G53C, the self-cleavage is 0.08. As to A8G G53A, the self-cleavage was determined as 0.16. In the case of A8G G53U it was 0.11; in that of A8G U24A, 0.12; in that of A8G U24C, 0.1. Consider A8G U24G, for which the self-cleavage turned out to be 0.03. For C9A U12A, the self-cleavage was 0.16. Turning to C9A U12G, the self-cleavage is 0.08. As for C9A U12C, the self-cleavage was determined as 0.1. Then C9A U37G, with 0.53; and C9A U37A, with 0.28.
